Measured values from ChEMBL document CHEMBL2407075, “Sulphonamido-quinoxalines: search for anticancer agent” (Eur J Med Chem, 2013).

What was measured:
OVCAR-3 = assay: Growth inhibition of human OVCAR3 cells at 10 uM after 48 hrs by sulforhodamine B assay; assay type: functional; conditions: OVCAR-3, 48 h, read-out: GI
In short: (§1)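 Single-dose screen at 10 µM across the NCI 60 panel. Cells in RPMI 1640 with 5% FBS and 2 mM L-glutamine, plated at 5000–40,000/well and preincubated 24 h at 37 °C, 5% CO2. Drug in DMSO, 48 h exposure. Fixed with TCA, stained with SRB, A515 read. Percent growth is taken relative to untreated control, and inhibition is 100 minus growth.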

SF-539 = assay: Growth inhibition of human SF539 cells at 10 uM after 48 hrs by sulforhodamine B assay; assay type: functional; conditions: SF-539, 48 h, read-out: GI; in short: as §1
MOLT-4 = assay: Growth inhibition of human MOLT4 cells at 10 uM after 48 hrs by sulforhodamine B assay; assay type: functional; conditions: MOLT-4, 48 h, read-out: GI; in short: as §1
NCI-H322M = assay: Growth inhibition of human NCI-H322M cells at 10 uM after 48 hrs by sulforhodamine B assay; assay type: functional; conditions: read-out: GI; in short: as §1
HL-60(TB) = assay: Growth inhibition of human HL-60(TB) cells at 10 uM after 48 hrs by sulforhodamine B assay; assay type: functional; conditions: HL-60, 48 h, read-out: GI
In short: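 Single-dose NCI-60 primary screen at 10 µM, 48 h exposure, SRB read-out. Growth percentage of treated versus untreated cells was recorded and given as percent inhibition by subtraction.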

SR = assay: Growth inhibition of human SR cells at 10 uM after 48 hrs by sulforhodamine B assay; assay type: functional; conditions: read-out: GI; in short: as §1
T47D = assay: Growth inhibition of human T47D cells at 10 uM after 48 hrs by sulforhodamine B assay; assay type: functional; conditions: read-out: GI; in short: as §1
CAKI-1 = assay: Growth inhibition of human CAKI-1 cells at 10 uM after 48 hrs by sulforhodamine B assay; assay type: functional; conditions: CAKI-1, 48 h, read-out: GI
In short: (§2)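 Single-dose NCI-60 prescreen at 10 µM for 48 h at 37 °C and 5% CO2, using cells grown in RPMI 1640 with 5% FBS and 2 mM glutamine. Protein was measured by SRB after TCA fixation: 10% final for adherent lines, 16% for suspension lines. Absorbance was read at 515 nm. Percent growth inhibition was obtained by subtracting percent growth from 100.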

NCI-H522 = assay: Growth inhibition of human NCI-H522 cells at 10 uM after 48 hrs by sulforhodamine B assay; assay type: functional; conditions: NCI-H522, 48 h, read-out: GI; in short: as §1
UO-31 = assay: Growth inhibition of human UO31 cells at 10 uM after 48 hrs by sulforhodamine B assay; assay type: functional; conditions: UO-31, 48 h, read-out: GI; in short: as §1
NCI-H460 = assay: Growth inhibition of human NCI-H460 cells at 10 uM after 48 hrs by sulforhodamine B assay; assay type: functional; conditions: NCI-H460, 48 h, read-out: GI; in short: as §1
ACHN = assay: Growth inhibition of human ACHN cells at 10 uM after 48 hrs by sulforhodamine B assay; assay type: functional; conditions: read-out: GI; in short: as §2
786-0 = assay: Growth inhibition of human 786-0 cells at 10 uM after 48 hrs by sulforhodamine B assay; assay type: functional; conditions: 786-0, 48 h, read-out: GI; in short: as §2
OVCAR-4 = assay: Growth inhibition of human OVCAR4 cells at 10 uM after 48 hrs by sulforhodamine B assay; assay type: functional; conditions: OVCAR-4, 48 h, read-out: GI; in short: as §1
OVCAR-5 = assay: Growth inhibition of human OVCAR5 cells at 10 uM after 48 hrs by sulforhodamine B assay; assay type: functional; conditions: OVCAR-5, 48 h, read-out: GI; in short: as §1
MDA-MB-435 = assay: Growth inhibition of human MDA-MB-435 cells at 10 uM after 48 hrs by sulforhodamine B assay; assay type: functional; conditions: MDA-MB-435, 48 h, read-out: GI; in short: as §1
HT-29 = assay: Growth inhibition of human HT-29 cells at 10 uM after 48 hrs by sulforhodamine B assay; assay type: functional; conditions: HT-29, 48 h, read-out: GI
In short: (§3)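 NCI-60 one-dose primary screen at a single 10 µM concentration. Cells in RPMI 1640 with 5% FBS, preincubated 24 h at 37 °C, 5% CO2. Drug exposure 48 h, then TCA fixation, SRB staining and absorbance at 515 nm. Percent growth calculated against time-zero and untreated control wells, then converted to percent growth inhibition.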

NCI-H226 = assay: Growth inhibition of human NCI-H226 cells at 10 uM after 48 hrs by sulforhodamine B assay; assay type: functional; conditions: NCI-H226, 48 h, read-out: GI; in short: as §1
RPMI-8226 = assay: Growth inhibition of human RPMI8226 cells at 10 uM after 48 hrs by sulforhodamine B assay; assay type: functional; conditions: RPMI-8226, 48 h, read-out: GI; in short: as §1
HCT-116 = assay: Growth inhibition of human HCT116 cells at 10 uM after 48 hrs by sulforhodamine B assay; assay type: functional; conditions: HCT-116, 48 h, read-out: GI; in short: as §3
[1] = Growth inhibition of human NCI-ADR-RES cells at 10 uM after 48 hrs by sulforhodamine B assay; assay type: functional; conditions: read-out: GI; in short: as §1
[2] = Oral bioavailability in human; assay type: ADME, organism-based; conditions: in silico prediction
SN12C = assay: Growth inhibition of human SN12C cells at 10 uM after 48 hrs by sulforhodamine B assay; assay type: functional; conditions: read-out: GI; in short: as §1
NCI-H23 = assay: Growth inhibition of human NCI-H23 cells at 10 uM after 48 hrs by sulforhodamine B assay; assay type: functional; conditions: NCI-H23, 48 h, read-out: GI; in short: as §1
M14 = assay: Growth inhibition of human M14 cells at 10 uM after 48 hrs by sulforhodamine B assay; assay type: functional; conditions: M14, 48 h, read-out: GI; in short: as §1
SNB-19 = assay: Growth inhibition of human SNB19 cells at 10 uM after 48 hrs by sulforhodamine B assay; assay type: functional; conditions: SNB-19, 48 h, read-out: GI; in short: as §1
SNB-75 = assay: Growth inhibition of human SNB75 cells at 10 uM after 48 hrs by sulforhodamine B assay; assay type: functional; conditions: SNB-75, 48 h, read-out: GI; in short: as §1
HCT-15 = assay: Growth inhibition of human HCT15 cells at 10 uM after 48 hrs by sulforhodamine B assay; assay type: functional; conditions: HCT-15, 48 h, read-out: GI; in short: as §3
SW-620 = assay: Growth inhibition of human SW620 cells at 10 uM after 48 hrs by sulforhodamine B assay; assay type: functional; conditions: SW-620, 48 h, read-out: GI; in short: as §1
COLO 205 = assay: Growth inhibition of human COLO205 cells at 10 uM after 48 hrs by sulforhodamine B assay; assay type: functional; conditions: COLO 205, 48 h, read-out: GI; in short: as §2
SK-MEL-2 = assay: Growth inhibition of human SK-MEL-2 cells at 10 uM after 48 hrs by sulforhodamine B assay; assay type: functional; conditions: SK-MEL-2, 48 h, read-out: GI; in short: as §1
CCRF-CEM = assay: Growth inhibition of human CCRF-CEM cells at 10 uM after 48 hrs by sulforhodamine B assay; assay type: functional; conditions: read-out: GI; in short: as §2
KM12 = assay: Growth inhibition of human KM12 cells at 10 uM after 48 hrs by sulforhodamine B assay; assay type: functional; conditions: KM12, 48 h, read-out: GI; in short: as §1
SK-OV-3 = assay: Growth inhibition of human SKOV3 cells at 10 uM after 48 hrs by sulforhodamine B assay; assay type: functional; conditions: SK-OV-3, 48 h, read-out: GI; in short: as §1

SMILES | inhibition of growth at 10 µM (OVCAR-3) [%] | inhibition of growth at 10 µM (SF-539) [%] | inhibition of growth at 10 µM (MOLT-4) [%] | inhibition of growth at 10 µM (NCI-H322M) [%] | inhibition of growth at 10 µM (HL-60(TB)) [%] | inhibition of growth at 10 µM (SR) [%] | inhibition of growth at 10 µM (T47D) [%] | inhibition of growth at 10 µM (CAKI-1) [%] | inhibition of growth at 10 µM (NCI-H522) [%] | inhibition of growth at 10 µM (UO-31) [%] | inhibition of growth at 10 µM (NCI-H460) [%] | inhibition of growth at 10 µM (ACHN) [%] | inhibition of growth at 10 µM (786-0) [%] | inhibition of growth at 10 µM (OVCAR-4) [%] | inhibition of growth at 10 µM (OVCAR-5) [%] | inhibition of growth at 10 µM (MDA-MB-435) [%] | inhibition of growth at 10 µM (HT-29) [%] | inhibition of growth at 10 µM (NCI-H226) [%] | inhibition of growth at 10 µM (RPMI-8226) [%] | inhibition of growth at 10 µM (HCT-116) [%] | also measured
O=S(=O)(Nc1cccc2ccccc12)c1ccc2nc(-c3ccccc3)c(-c3ccccc3)nc2c1 | 30.9 | 5.57 | 47.8 | 22.2 | 71 | 81.1 | 49.4 | 3.34 | 47.8 | 17.9 | 23.6 | 21.9 | 4.34 | 31.2 | 2.98 | 20.4 | 82.5 | 44 | 44.3 | 49.9 | inhibition of growth at 10 µM [1]: 22.6%; bioavailability [2]: 100%; inhibition of growth at 10 µM (SN12C): 8.87%; inhibition of growth at 10 µM (NCI-H23): 21.3%; inhibition of growth at 10 µM (M14): 2.23%; inhibition of growth at 10 µM (SNB-19): 9.78%; inhibition of growth at 10 µM (SNB-75): 39.9%; inhibition of growth at 10 µM (HCT-15): 34.3%; inhibition of growth at 10 µM (SW-620): 26.8%; inhibition of growth at 10 µM (COLO 205): 27.9%; inhibition of growth at 10 µM (SK-MEL-2): 14.9%; inhibition of growth at 10 µM (CCRF-CEM): 58.3%; inhibition of growth at 10 µM (KM12): 29.9%; inhibition of growth at 10 µM (SK-OV-3): 5.86%
O=S(=O)(Nc1ccc(Cl)cc1)c1ccc2nc(-c3ccccc3)c(-c3ccccc3)nc2c1 | 28.8 | 25.9 | 60.8 | 32.8 | 66.7 | 88.1 | 72.1 | 33.9 | 50.8 | 29.2 | 47.1 | 23.9 | 66.9 | 30.3 | 18.3 | 35.6 | 70.4 | -2.45 | 86 | 59.6 | inhibition of growth at 10 µM [1]: 55.2%; bioavailability [2]: 100%; inhibition of growth at 10 µM (SN12C): 26.9%; inhibition of growth at 10 µM (NCI-H23): 26.6%; inhibition of growth at 10 µM (M14): 31%; inhibition of growth at 10 µM (SNB-19): 31.9%; inhibition of growth at 10 µM (SNB-75): 45.1%; inhibition of growth at 10 µM (HCT-15): 44.7%; inhibition of growth at 10 µM (SW-620): 30.3%; inhibition of growth at 10 µM (COLO 205): 26.6%; inhibition of growth at 10 µM (SK-MEL-2): 23.9%; inhibition of growth at 10 µM (CCRF-CEM): 61.9%; inhibition of growth at 10 µM (KM12): 38.7%; inhibition of growth at 10 µM (SK-OV-3): 18.5%
COc1ccccc1NS(=O)(=O)c1ccc2nc(-c3ccccc3)c(-c3ccccc3)nc2c1 | 13.5 | 24.7 | 56.9 | 23.2 | 60.7 | 81.9 | 63.9 | 23.9 | 28.8 | 22.8 | 45.5 | 13.1 | 41.5 | 30 | 12.7 | 22.5 | 63.9 | 69.9 | 65.7 | 55.7 | inhibition of growth at 10 µM [1]: 41%; bioavailability [2]: 100%; inhibition of growth at 10 µM (SN12C): 32.6%; inhibition of growth at 10 µM (NCI-H23): 23%; inhibition of growth at 10 µM (M14): 26%; inhibition of growth at 10 µM (SNB-19): 41.9%; inhibition of growth at 10 µM (SNB-75): 31.9%; inhibition of growth at 10 µM (HCT-15): 44.7%; inhibition of growth at 10 µM (SW-620): 21.5%; inhibition of growth at 10 µM (COLO 205): 28.9%; inhibition of growth at 10 µM (SK-MEL-2): 25%; inhibition of growth at 10 µM (CCRF-CEM): 49.8%; inhibition of growth at 10 µM (KM12): 8.62%; inhibition of growth at 10 µM (SK-OV-3): 18.6%
